This note sets out measurements from ChEMBL document CHEMBL4007439, “Design, Synthesis, and Evaluation of a Novel Series of Oxadiazine Gamma Secretase Modulators for Familial Alzheimer's Disease” (J Med Chem, 2017).

pEC50: −log10 of the molar value. Active and inactive are the calls of the source. No cut-off for these calls is given here. Some results are limits rather than exact numbers.

A short description of data set [1]: Modulation of gamma-secretase (unknown origin). Further details: species or system Homo sapiens.
In data set [2] the test system is Mus musculus. Description: Reduction in amyloid beta 42 levels in mouse brain at 30 mg/kg, po measured at 6 hrs post dose by ELISA. Type of data set: functional. Put shortly: (§1)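 Single oral dose of 30 mg/kg; brain (mouse, rat) and rat CSF Aβ42 and Aβ37 measured 6 h post-dose, expressed relative to vehicle; total and free brain drug levels and brain:plasma ratio taken at the same time.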
A general note: ELISA stands for enzyme-linked immunosorbent assay.

Data set [3] is described as follows: Modulation of gamma-secretase in human H4 cells expressing human APP751 assessed as inhibition of amyloid beta 42 production incubated overnight by sandwich ELISA. It counts as cell-based. The gist of the method:
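Aβ42 EC50 in H4 cells overexpressing WT human APP751; each value is the average of n > 2 assays, each run in duplicate.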

The nature of data set [4]: Unbound intrinsic clearance in rat hepatocytes. It counts as ADME, cell-based, Hepatocyte.
Data set [5] deals with Mus musculus. Description: Reduction in amyloid beta 42 levels in mouse brain at 90 mg/kg, po measured at 6 hrs post dose by ELISA. Type of data set: functional. The gist of the method:
(§2)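 Mice dosed 90 mg/kg; brain Aβ42 lowering, total brain drug concentration and brain:plasma ratio measured 6 hours post-dose.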

Data set [6] can be described thus: Ratio of drug level in brain to plasma in mouse at 90 mg/kg, po measured at 6 hrs post dose. The note with it: read-out: BPR. Type of data set: ADME, organism-based. Put shortly: as §2
Data set [7] is described as follows: Total drug uptake in mouse brain at 90 mg/kg, po measured at 6 hrs post dose. It counts as ADME, organism-based. The note with it: read-out: Drug uptake. The gist of the method: as §2
The next data set deals with Brain. Put plainly: Unbound drug level in mouse brain at 30 mg/kg, po measured at 6 hrs post dose. It counts as ADME, organism-based. The note with it: in vivo. The gist of the method: as §1
Data set [8] is described as follows: Ratio of drug level in brain to plasma in mouse at 30 mg/kg, po measured at 6 hrs post dose. It counts as ADME, organism-based. The following applies: read-out: BPR. Put shortly: as §1
Data set [9] can be described thus: Total drug level in mouse brain at 30 mg/kg, po measured at 6 hrs post dose. Type of data set: ADME, organism-based. The note with it: read-out: Drug uptake. Put shortly:
as §1

A word on the pEC50: it is the negative decadic logarithm of the EC50, by convention in mol/L. The molecule `COc1cc(N2CCC(C(=O)N3CCC[C@@H](Oc4ccc(Cl)cc4C(F)(F)F)C3)CC2)ccn1` showed a pEC50 in data set [1] of 7.46.

On to `COc1cc(C2=NOC[C@H](COc3ccc(Cl)cc3C(F)(F)F)N2C)ccc1-n1cnc(C)c1`, for which, in the data set with Mus musculus [2], the outcome was inactive. Also, the pEC50 in [3] (Homo sapiens) is 6.95.

As to `COc1cc(C2=NOC[C@@H](COc3ccc(F)cc3C)N2)ccc1-c1ccnc(C)c1`, the result in the data set with Mus musculus [2] was inactive. Also, the pEC50 in data set [3] (Homo sapiens) is 5.19.

As for `COc1cc(C2=NOC[C@H](COc3ccc(F)cc3C)N2)ccc1-c1ccnc(C)c1`, the outcome in the data set with Mus musculus [2] was inactive. Also, the pEC50 in [3] (Homo sapiens) was 6.96.

In the case of `COc1cc(C2=NOC[C@@H](COc3ccc(F)cc3C)N2)ccc1-n1cnc(C)c1`, the outcome with Mus musculus [2] was inactive. Moreover, the pEC50 in data set [3] (Homo sapiens) was 5.54.

Turning to `COc1nc(C2=NOC[C@H]3[C@@H](Oc4ccc(F)cc4C)CCCN23)ccc1-n1cnc(C)c1`, the pEC50 in data set [3] (Homo sapiens) is under 5.52.

`COc1nc(C2=NOC[C@H](COc3ccc(F)cc3C)N2)ccc1-c1cnc(C)s1`: the negative logarithm of the EC50 (pEC50) in data set [3] (Homo sapiens) is 5.90.

On to `COc1nc(C2=NOC[C@@H]3[C@H](Oc4ccc(F)cc4C)CCCN23)ccc1-n1cnc(C)c1`, for which the negative logarithm of the EC50 (pEC50) in [3] (Homo sapiens) is 6.71.

Turning to `COc1nc(C2=NOC[C@H](COc3ccc(Cl)cc3C(F)(F)F)N2)ccc1-n1cnc(C)c1`, the result in the data set on Mus musculus [2] was inactive. In addition, the CL free in data set [4] is 229.8 L/h/kg. Also, the pEC50 in [3] (Homo sapiens) is 7.57.

With `COc1cc(C2=NOC[C@H](COc3ccc(Cl)cc3C(F)(F)F)N2)ccc1-n1cnc(C)c1`, in the data set on Mus musculus [2], the result was inactive. The pEC50 in data set [3] (Homo sapiens) was 6.96.

The molecule `COc1nc(C2=NOC[C@H](COc3ccc(F)cc3C)N2)ccc1-n1cnc(C)c1` returned a CL free in [4] of 114.4 L/h/kg. The negative-log EC50 (pEC50) in data set [3] (Homo sapiens) was 7.29.

Turning to `COc1nc(C2=NOC[C@H](COc3ccc(F)cc3C)N2)ccc1-n1cnc(Cl)c1`, the CL free in data set [4] turned out to be 246.3 L/h/kg. The pEC50 in [3] (Homo sapiens) is 7.14.

The inhibition in vivo is how much of the control response was suppressed. As for `COc1nc(C2=NOC[C@@H]3[C@H](Oc4ccc(Cl)cc4C(F)(F)F)CCCN23)ccc1-n1cnc(C)c1`, the inhibition in vivo at 90 mg/kg in the data set with Mus musculus [5] worked out at 32%. For the same molecule, in data set [4], the CL free is 255.1 L/h/kg. In addition, the Kp at 6 h in data set [6] was 0.6. The concentration at 6 h in [7] was 36 µM. In addition, in [3] (Homo sapiens), the pEC50 is 7.82.

`COc1nc(C2=NOC[C@H](c3cc4ccccc4s3)N2)ccc1-n1cnc(C)c1` showed an inhibition in vivo at 30 mg/kg with Mus musculus [2] of 34%. In addition, the “Drug uptake(free)” value in the data set on Brain worked out at 76 nM. The molecule also registered a CL free in [4] of 25.8 L/h/kg. The pEC50 in [3] (Homo sapiens) is 8.10. Besides, the Kp at 6 h in data set [8] was determined as 2.8. Further, the concentration at 6 h in [9] turned out to be 30.2 µM.

On to `COc1nc(C2=NOCC3CN(c4ccc(Cl)cc4C(F)(F)F)CCN23)ccc1-n1cnc(C)c1` (single isomer, unassigned; (-)), for which the pEC50 in data set [3] is 6.51.

Regarding `COc1nc(C2=NOCC3CN(c4ccc(Cl)cc4C(F)(F)F)CCN23)ccc1-n1cnc(C)c1` (single isomer, unassigned; (+)), in data set [3], the pEC50 was 7.19.

In data set [4], `COc1nc(C2=NOC[C@H](COc3ccc(F)cc3C)N2)ccc1-c1ccnc(C)c1` yielded a CL free of 195.5 L/h/kg. In data set [3] (Homo sapiens), the pEC50 is 7.01.

Regarding `COc1nc(C2=NOC[C@@H]3[C@H](Oc4ccc(F)cc4C)CCCN23)ccc1-c1ccnc(C)c1`, the pEC50 in data set [3] (Homo sapiens) was 6.62.

Turning to `COc1nc(C2=NOC[C@H](COc3ccc(F)cc3C)N2)ccc1-c1cnn(C)c1`, the negative-log EC50 (pEC50) in [3] (Homo sapiens) is 6.22.

With `COc1cc(C2=NOC[C@H](COc3ccc(Cl)cc3C(F)(F)F)N2)ccc1-c1ccnc(C)c1`, the result in the data set with Mus musculus [2] was inactive. For the same molecule, the pEC50 in [3] (Homo sapiens) is 6.60.

With `COc1nc(C2=NOC[C@H](COc3ccc(F)cc3C)N2)ccc1-c1ocnc1C`, in [3] (Homo sapiens), the negative-log EC50 (pEC50) is 5.87.

With `COc1cc(C2=NOC[C@H](COc3ccc(F)cc3C)N2)ccc1-n1cnc(C)c1`, the result in the data set on Mus musculus [2] was inactive. The pEC50 in data set [3] (Homo sapiens) is 6.64.
